{
  "source": "ChEMBL document CHEMBL1828561",
  "about": "“Identification of a potent and selective free fatty acid receptor 1 (FFA1/GPR40) agonist with favorable physicochemical and in vitro ADME properties” (J Med Chem, 2011)",
  "key": {"1321-N1 [1]": {"system": "1321-N1", "assay": "Selectivity for human FFA1 receptor expressed in human 1321N1 cells over 5HT5a receptor", "format": "cell-based"}, "1321-N1 [2]": {"system": "1321-N1", "assay": "Selectivity for human FFA1 receptor expressed in human 1321N1 cells over TP receptor", "format": "cell-based"}, "[3]": {"assay": "Permeability across methotrexate treated human HT-29 cells assessed as compound recovery", "format": "ADME, cell-based", "settings": "read-out: Activity", "procedure,_shortened": "(§1)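 HT29-MTX mucus-producing cells, passage 32, grown 23 days (TEER > 750 Ω cm²). Compound at 100 μM (10 mM DMSO stock diluted 1:100 in buffer). […] Non-permeated drug measured for recovery. Monolayer integrity checked by 20 μM carboxyfluorescein after 1 h and TEER.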"}, "1321-N1 [4]": {"system": "1321-N1", "assay": "Selectivity for human FFA1 receptor expressed in human 1321N1 cells over A2A receptor", "format": "cell-based"}, "1321-N1 [5]": {"system": "1321-N1", "assay": "Selectivity for human FFA1 receptor expressed in human 1321N1 cells over CCR1 receptor", "format": "cell-based"}, "1321-N1 [6]": {"system": "1321-N1", "assay": "Selectivity for human FFA1 receptor expressed in human 1321N1 cells over AT1 receptor", "format": "cell-based"}, "1321-N1 [7]": {"system": "1321-N1", "assay": "Selectivity for human FFA1 receptor expressed in human 1321N1 cells over 5HT2A receptor", "format": "cell-based"}, "1321-N1 [8]": {"system": "1321-N1", "assay": "Selectivity for human FFA1 receptor expressed in human 1321N1 cells over 5HT transporter", "format": "cell-based"}, "Liver": {"system": "Liver", "assay": "Metabolic stability in human liver S9 fraction", "format": "ADME, subcellular"}, "1321-N1 [9]": {"system": "1321-N1", "assay": "Selectivity for human FFA1 receptor expressed in human 1321N1 cells over M1 receptor", "format": "cell-based"}, "1321-N1 [10]": {"system": "1321-N1", "assay": "Selectivity for human FFA1 receptor expressed in human 1321N1 cells over Y2 receptor", "format": "cell-based"}, "[11]": {"assay": "Aqueous solubility of the compound in PBS at pH 7.4", "format": "physicochemical", "procedure,_shortened": "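Solubility measured in PBS at pH 7.4.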"}, "1321-N1 [12]": {"system": "1321-N1", "assay": "Selectivity for human FFA1 receptor expressed in human 1321N1 cells over alpha2 receptor", "format": "cell-based"}, "1321-N1 [13]": {"system": "1321-N1", "assay": "Selectivity for human FFA1 receptor expressed in human 1321N1 cells over 5HT7 receptor", "format": "cell-based"}, "1321-N1 [14]": {"system": "1321-N1", "assay": "Selectivity for human FFA1 receptor expressed in human 1321N1 cells over dopamine transporter", "format": "cell-based"}, "1321-N1 [15]": {"system": "1321-N1", "assay": "Selectivity for human FFA1 receptor expressed in human 1321N1 cells over beta2 receptor", "format": "cell-based"}, "[16]": {"assay": "Plasma protein binding in human", "format": "ADME, cell-free", "settings": "read-out: PPB (converted)"}, "1321-N1 [17]": {"system": "1321-N1", "assay": "Selectivity for human FFA1 receptor expressed in human 1321N1 cells over beta1 receptor", "format": "cell-based"}, "1321-N1 [18]": {"system": "1321-N1", "assay": "Selectivity for human FFA1 receptor expressed in human 1321N1 cells over A3 receptor", "format": "cell-based"}, "1321-N1 [19]": {"system": "1321-N1", "assay": "Selectivity for human FFA1 receptor expressed in human 1321N1 cells over Kv channel", "format": "cell-based"}, "1321-N1 [20]": {"system": "1321-N1", "assay": "Selectivity for human FFA1 receptor expressed in human 1321N1 cells over CXCR2 receptor", "format": "cell-based"}, "1321-N1 [21]": {"system": "1321-N1", "assay": "Selectivity for human FFA1 receptor expressed in human 1321N1 cells over Ca2+ channel", "format": "cell-based"}, "[22]": {"assay": "Chemical stability of the compound in PBS at 37 degC for 12 days", "format": "physicochemical", "settings": "read-out: Stability", "procedure,_shortened": "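Stability followed in PBS at 37 °C over 12 days.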"}, "1321-N1 [23]": {"system": "1321-N1", "assay": "Selectivity for human FFA1 receptor expressed in human 1321N1 cells over Na+ channel", "format": "cell-based"}, "1321-N1 [24]": {"system": "1321-N1", "assay": "Selectivity for human FFA1 receptor expressed in human 1321N1 cells over SKCa channel", "format": "cell-based"}, "HEK293": {"system": "HEK293", "assay": "Selectivity for human FFA1 receptor expressed in human 1321N1 cells over human FFA2 receptor expressed in HEK293 cells at 10 uM", "format": "cell-based"}, "[25]": {"assay": "Apparent permeability across methotrexate treated human HT-29 cells", "format": "ADME, cell-based", "procedure,_shortened": "as §1"}, "1321-N1 [26]": {"system": "1321-N1", "assay": "Selectivity for human FFA1 receptor expressed in human 1321N1 cells over NK3 receptor", "format": "cell-based"}, "CYP1A2": {"molecular_target": "T1, CYP1A2 (Homo sapiens, UniProt P05177)", "T1 sequence (P05177 whole entry)": "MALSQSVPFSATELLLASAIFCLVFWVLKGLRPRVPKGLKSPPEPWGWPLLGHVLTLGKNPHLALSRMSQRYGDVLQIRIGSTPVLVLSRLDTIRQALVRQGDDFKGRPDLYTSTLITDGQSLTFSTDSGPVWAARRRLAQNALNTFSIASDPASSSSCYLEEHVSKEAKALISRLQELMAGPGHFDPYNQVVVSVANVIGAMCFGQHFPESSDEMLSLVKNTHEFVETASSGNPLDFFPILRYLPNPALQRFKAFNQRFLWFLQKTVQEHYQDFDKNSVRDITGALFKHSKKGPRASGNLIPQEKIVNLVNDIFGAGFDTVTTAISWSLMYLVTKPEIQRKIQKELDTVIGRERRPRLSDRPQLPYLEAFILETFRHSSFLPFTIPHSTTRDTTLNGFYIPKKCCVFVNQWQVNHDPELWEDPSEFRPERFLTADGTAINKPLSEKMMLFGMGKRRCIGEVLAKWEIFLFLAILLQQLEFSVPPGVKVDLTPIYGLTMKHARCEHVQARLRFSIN", "assay": "Inhibition of CYP1A2 at 10 uM", "format": "ADME"}, "[27]": {"molecular_target": "Free fatty acid receptor 1 (Rattus norvegicus) (UniProt Q8K3T4)", "sequence (Q8K3T4 whole entry)": "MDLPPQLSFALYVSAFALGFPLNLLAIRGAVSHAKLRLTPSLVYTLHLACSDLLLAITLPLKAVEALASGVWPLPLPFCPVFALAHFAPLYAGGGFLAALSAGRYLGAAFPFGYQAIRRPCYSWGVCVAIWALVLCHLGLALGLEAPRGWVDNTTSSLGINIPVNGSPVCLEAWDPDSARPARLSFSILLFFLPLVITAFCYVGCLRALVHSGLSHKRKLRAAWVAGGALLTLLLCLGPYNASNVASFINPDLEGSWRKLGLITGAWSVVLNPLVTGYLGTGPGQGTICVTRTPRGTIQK", "assay": "Agonist activity at FFA1 receptor in rat INS-1E cells assessed as increase in glucose-stimulated insulin production at 10 uM after 1 hr by radioimmunoassay in presence of 2.8 mM glucose", "format": "functional, cell-based", "procedure,_shortened": "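Rat INS-1E cells seeded at 100 000 cells/mL in 24-well plates for 2 days. Incubated 1 h at 37 °C in pH 7.4 HEPES-bicarbonate saline with 1 mM CaCl2 and 0.5 g/L fatty-acid-free BSA plus test substance. Secreted insulin and acid-ethanol-extracted content measured by radioimmunoassay. Mean ± SE, n = 8.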"}, "[28]": {"molecular_target": "T2, Free fatty acid receptor 1 (Homo sapiens, UniProt O14842)", "T2 sequence (O14842 whole entry)": "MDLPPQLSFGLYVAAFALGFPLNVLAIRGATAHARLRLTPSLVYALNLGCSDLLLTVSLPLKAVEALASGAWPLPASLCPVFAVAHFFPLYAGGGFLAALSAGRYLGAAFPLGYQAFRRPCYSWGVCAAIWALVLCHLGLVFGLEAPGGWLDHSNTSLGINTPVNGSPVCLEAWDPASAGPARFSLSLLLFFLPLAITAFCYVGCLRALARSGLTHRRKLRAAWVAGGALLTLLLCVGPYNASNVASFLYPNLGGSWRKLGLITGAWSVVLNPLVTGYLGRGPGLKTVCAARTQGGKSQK", "assay": "Agonist activity at human FFA1 receptor expressed in human HEK293 assessed as accumulation of IP1 by time-resolved fluorescence assay", "format": "functional, cell-based", "procedure,_shortened": "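Doxycycline-inducible FLAG-tagged human FFA1 in Flp-In T-Rex HEK293 cells, 100 000 cells/well (384-well). 20 min at 37 °C, then ligands in HBSS/10 mM HEPES/50 mM LiCl for 30 min. HTRF IP1 kit (d2 conjugate, Eu cryptate anti-IP1), 60 min at room temperature. 665/620 nm ratio expressed as ΔF%, normalized to maximal response at 10 μM of the reference agonist; n = 5.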"}, "[29]": {"assay": "Octanol-water partition coefficient, log D of the compound at pH 7.4 by HPLC analysis", "format": "physicochemical", "procedure,_shortened": "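Distribution between n-octanol and water (PBS), pH 7.4, determined experimentally.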"}, "1321-N1 [30]": {"system": "1321-N1", "assay": "Selectivity for human FFA1 receptor expressed in human 1321N1 cells over 5HT1B receptor", "format": "cell-based"}, "[31]": {"molecular_target": "T2, Free fatty acid receptor 1", "assay": "Agonist activity at human FFA1 receptor expressed in human 1321N1 cells assessed as calcium mobilization by fluorescence spectrophotometry relative to 10 uM TUG-20", "format": "functional, cell-based", "procedure,_shortened": "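Human FFA1 stably expressed in 1321N1 cells kept under G418 selection, 30000–40000 cells/well. After 24 h, washed in Krebs-HEPES pH 7.4 and loaded 1 h at 37 °C with 1.5 μM Oregon Green 488 BAPTA-1/AM. Compound injected at 10-fold concentration at 37 °C; fluorescence ex 485/em 520 nm over 50 × 0.4 s. Efficacy as % of maximal response to 10 μM TUG-20.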"}, "1321-N1 [32]": {"system": "1321-N1", "assay": "Selectivity for human FFA1 receptor expressed in human 1321N1 cells over […]", "format": "cell-based"}},
  "note": "Active and inactive are the calls of the source. The calls are words filed in the database; no cut-off is given here.",
  "data": [
    {"smiles": "O=C(O)CCc1ccc(C#Cc2cc(Cl)nc(Cl)c2)cc1", "values": [
      {"measurement": "Selectivity ratio", "setting": "1321-N1 [1]", "result": "> 100"},
      {"measurement": "Selectivity ratio", "setting": "1321-N1 [2]", "result": "> 100"},
      {"measurement": "recovery", "setting": "[3]", "result": 63, "unit": "%"},
      {"measurement": "Selectivity ratio", "setting": "1321-N1 [4]", "result": "> 100"},
      {"measurement": "Selectivity ratio", "setting": "1321-N1 [5]", "result": "> 100"},
      {"measurement": "Selectivity ratio", "setting": "1321-N1 [6]", "result": "> 100"},
      {"measurement": "Selectivity ratio", "setting": "1321-N1 [7]", "result": "> 100"},
      {"measurement": "Selectivity ratio", "setting": "1321-N1 [8]", "result": "> 100"},
      {"measurement": "Stability", "setting": "Liver", "result": 97, "unit": "%"},
      {"measurement": "Selectivity ratio", "setting": "1321-N1 [9]", "result": "> 100"},
      {"measurement": "Selectivity ratio", "setting": "1321-N1 [10]", "result": "> 100"},
      {"measurement": "solubility", "setting": "[11]", "result": 199, "unit": "µM"},
      {"measurement": "Selectivity ratio", "setting": "1321-N1 [12]", "result": "> 100"},
      {"measurement": "Selectivity ratio", "setting": "1321-N1 [13]", "result": "> 100"},
      {"measurement": "Selectivity ratio", "setting": "1321-N1 [14]", "result": "> 100"},
      {"measurement": "Selectivity ratio", "setting": "1321-N1 [15]", "result": "> 100"},
      {"measurement": "fraction unbound", "setting": "[16]", "result": 0.031},
      {"measurement": "Selectivity ratio", "setting": "1321-N1 [17]", "result": "> 100"},
      {"measurement": "Selectivity ratio", "setting": "1321-N1 [18]", "result": "> 100"},
      {"measurement": "Selectivity ratio", "setting": "1321-N1 [19]", "result": "> 100"},
      {"measurement": "Selectivity ratio", "setting": "1321-N1 [20]", "result": "> 100"},
      {"measurement": "Selectivity ratio", "setting": "1321-N1 [21]", "result": "> 100"},
      {"measurement": "remaining at 288 h", "setting": "[22]", "result": 99.9, "unit": "%"},
      {"measurement": "Selectivity ratio", "setting": "1321-N1 [23]", "result": "> 100"},
      {"measurement": "Selectivity ratio", "setting": "1321-N1 [24]", "result": "> 100"},
      {"measurement": "Selectivity ratio", "setting": "HEK293", "result": "> 100"},
      {"measurement": "Papp", "setting": "[25]", "result": 16.4, "unit": "×10⁻⁶ cm/s"},
      {"measurement": "Selectivity ratio", "setting": "1321-N1 [26]", "result": "> 100"},
      {"measurement": "inhibition at 10 µM", "setting": "CYP1A2", "result": -7, "unit": "%"},
      {"measurement": "Activity", "setting": "[27]", "result": "inactive"},
      {"measurement": "Activity", "setting": "[28]", "result": "Active"},
      {"measurement": "logD", "setting": "[29]", "result": 1.97},
      {"measurement": "Selectivity ratio", "setting": "1321-N1 [30]", "result": "> 100"},
      {"measurement": "Efficacy", "setting": "[31]", "result": 103, "unit": "%"},
      {"measurement": "Selectivity ratio", "setting": "1321-N1 [32]", "result": "> 100"}
    ]}
  ]
}
